Screening results from PubChem.
MrgX1 antagonist – antagonists of human MrgX1 receptor, primary screen, HEK293 cells, Fluo-4 calcium flux; Mas-related G-protein coupled receptor member X1 (Homo sapiens), Q96LB2; 310,000 tested, 1.3% active; B-score at 10 µM; BAM8-22 antagonism; stronger effect = lower value; AID 588676, 2011;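 active = calcium-response B-score plate-corrected more than 3 library SD below zero, starting fluorescence within 5 deviations, no agonist response on first addition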;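 note: peak minus trough fluorescence over baseline after final BAM8-22 challenge near maximal dose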
Target sequence (Q96LB2 whole entry, looked up): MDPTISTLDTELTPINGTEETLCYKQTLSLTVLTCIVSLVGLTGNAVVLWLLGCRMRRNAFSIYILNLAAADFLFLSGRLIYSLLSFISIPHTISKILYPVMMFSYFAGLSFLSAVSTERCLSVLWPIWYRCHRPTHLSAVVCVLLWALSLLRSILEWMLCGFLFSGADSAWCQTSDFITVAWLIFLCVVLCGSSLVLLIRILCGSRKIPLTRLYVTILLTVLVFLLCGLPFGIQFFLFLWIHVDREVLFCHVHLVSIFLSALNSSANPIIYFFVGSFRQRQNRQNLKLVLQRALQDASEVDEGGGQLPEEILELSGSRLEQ
RGS4 block – RGS4 inhibitors, primary screen, cell-based, HEK293 M3R inducible RGS4, calcium flux; Fluo-4 calcium flux; stronger effect = higher value; triggered by carbachol at its EC20; Regulator of G-protein signaling 4 (Homo sapiens), P49798; 310,000 tested, 0.45% active; B-score at 10 µM; AID 463165, 2010;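 active = B-score, a plate-corrected calcium signal, over three deviations above library mean, with baseline fluorescence within five deviations of library mean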;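 note: RGS4 expression induced by doxycycline in cells with stable M3 receptor; B-score is computed from the integrated fluorescence ratio over baseline after carbachol; higher B-score means a larger calcium signal and so more RGS4 inhibition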
Target sequence (P49798 whole entry, looked up): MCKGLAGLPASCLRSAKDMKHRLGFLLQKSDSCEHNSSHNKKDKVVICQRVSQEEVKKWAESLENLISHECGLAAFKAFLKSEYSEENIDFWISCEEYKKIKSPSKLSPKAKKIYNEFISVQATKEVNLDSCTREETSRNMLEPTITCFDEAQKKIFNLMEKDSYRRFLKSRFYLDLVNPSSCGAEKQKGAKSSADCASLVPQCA
RGS4 act – RGS4 potentiators or activators, primary screen, cell-based, HEK293 M3R inducible RGS4, calcium flux | B-score at 10 µM | 310,000 tested, 0.92% active | carbachol calcium flux Fluo4; stronger effect = lower value;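 active = B-score of the integrated calcium signal more than 4 SD below the library mean, with starting fluorescence not abnormally high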;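 note: negative B-score means reduced calcium response which marks RGS4 activation or potentiation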
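Assay system: Inducible-RGS4 HEK293 cells carrying M3 receptor | Schedule: Compound preincubation 20 min at room temperature before agonist | Signal: Kinetic calcium fluorescence imaging with Fluo4-AM dye, 2 µM | Read-out basis: B score from integrated fluorescence ratio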
MrgX1 PAM – positive allosteric modulators of MrgX1, primary screen, HEK293 cells, Fluo-4 calcium flux; Mas-related G-protein coupled receptor member X1 (Homo sapiens), Q96LB2; FDSS; stronger effect = higher value; B-score at 10 µM; 310,000 tested, 0.63% active; AID 588675, 2011;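 active = plate-corrected calcium response at least 3 library SD above typical, normal starting fluorescence, not activating the receptor alone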;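 note: compound read alongside a low EC10 to EC30 dose of BAM8-22 agonist; peak minus trough fluorescence over baseline measured at the second addition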
MrgX1 agonist – agonists of human MrgX1 receptor, primary screen, HEK293 cells, Fluo-4 calcium flux; Mas-related G-protein coupled receptor member X1 (Homo sapiens), Q96LB2; Fluo-4 calcium fluorescence, agonist mode; stronger effect = higher value; B-score at 10 µM; 310,000 tested, 0.44% active;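 active = calcium response B-score plate-corrected fluorescence ratio at least 3 library SD, with starting fluorescence B-score inside 5 SD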
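Material – MrgX1-expressing HEK293 cells · Input – 15,000 cells seeded per well · Dosing – compound as first of three additions · Times – overnight seeding, then 1 h dark dye loading · Measured by – kinetic Fluo-4 NW fluorescence of intracellular calcium · Read-out – B-scored fluorescence response ratio · Benchmarks – positive and negative control wells on each plate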
RGS4 block valid – enhanced carbachol calcium response, M3R/RGS4 cells, RGS4 inhibitor project, cell-based, validation screen, HEK293 M3R/RGS4, calcium flux. shares compounds with RGS4 block. carbachol calcium Fluo-4 fluorescence; carbachol added at its EC20; 0 = buffer wells, 100 = carbachol control. calcium response, % at 10 µM. 1,700 tested, 65% active. AID 492999, 2010;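 active = duplicate-averaged calcium response above the buffer-only control mean plus 5 SD of those controls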;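 note: integrated fluorescence ratio F max minus min over baseline F0; higher response in RGS4-induced cells means RGS4 inhibition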
M3R Ca ctr – carbachol calcium response in non-induced M3R cells, confirmation, counter-screen for RGS4 inhibitor project, cell-based, HEK293 M3R; shares compounds with RGS4 block; carbachol calcium Fluo-4; submaximal (EC20) carbachol stimulus; buffer wells 0%, carbachol control wells 100%; activity (percent), % at 10 µM; 1,900 tested, 20% active; AID 493000, 2010; call rule not given here;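 note: RGS4 induction absent so cells express M3R without RGS4; higher means more calcium signal and flags a non-specific hit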
M3R basal Ca ctr – second RGS4 inhibitor counter-screen in uninduced cells lacking carbachol; shares compounds with RGS4 block; HEK293 M3R/RGS4 non-induced, Fluo-4 calcium, no carbachol; normalised: buffer wells 0%, carbachol wells 100%; calcium response (agonist-mode artifact), % at 10 µM; 1,900 tested, 22% active;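 active = duplicate-averaged calcium rise in uninduced cells above buffer wells' mean plus 5 SD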
Large screens that a line does not name were inactive (follow-up assays come after a bar, where shown). Rows were chosen to be rich in hits. Some 3.5% of all compounds tested hit in one or more screens of this group.

Cc1ccc(C(=O)O)cc1NC(=S)NC(=O)c1ccc(-c2ccc(Cl)cc2)o1	none | M3R Ca ctr inactive | M3R basal Ca ctr inactive
Cc1[nH]n(-c2ncc(-c3ccccc3)s2)c(=O)c1C(c1ccc(Cl)cc1)C(C#N)C#N (stereo unspecified)	MrgX1 antagonist -5.3, RGS4 block 14 | RGS4 block valid 70% | M3R Ca ctr inactive | M3R basal Ca ctr 52%
CCOCCCNC(=O)CN1C(=O)COc2ccc(S(=O)(=O)N3CCOCC3)cc21	RGS4 block 27 | RGS4 block valid 6.5% | M3R Ca ctr inactive | M3R basal Ca ctr inactive
O=C(NCCc1csc(-c2cccnc2)n1)c1ccc(Cl)cc1	none
O=C(CSc1nnc(SCc2ccc(Cl)cc2)s1)N/N=C/c1c[nH]c2ccccc12	none | M3R Ca ctr inactive | M3R basal Ca ctr inactive
Cc1cc2cc(C)c(NCCNC(=O)c3cccc(F)c3)nc2cc1C	RGS4 block 5.3 | RGS4 block valid inactive | M3R Ca ctr inactive | M3R basal Ca ctr inactive
O=Nc1c(O)n(Cc2ccc(Cl)cc2Cl)c2ccccc12	RGS4 block 6.6 | RGS4 block valid 5.5% | M3R Ca ctr inactive | M3R basal Ca ctr inactive
Cc1ccc(SCCOCCN2CCc3ccccc3C2)cc1	none
O=C(Oc1ccccc1)c1cccnc1Oc1ccccc1	RGS4 block 5 | RGS4 block valid inactive | M3R Ca ctr inactive | M3R basal Ca ctr inactive
CCOC(=O)/C(=C\c1cccnc1)C(=O)c1cc(C(C)=O)c(Nc2ccccc2)s1	RGS4 block 6.4 | RGS4 block valid 42% | M3R Ca ctr inactive | M3R basal Ca ctr 9.5%
Cc1cc(C)n(-c2cc(C(C)(C)C)nc3c(-c4ccc(Cl)cc4)cnn23)n1	RGS4 block 8.6 | RGS4 block valid 33% | M3R Ca ctr inactive | M3R basal Ca ctr inactive
COc1ccc(C(C)NC(=S)NCc2ccc(F)cc2)cc1 (stereo unspecified)	none
C=CCOc1ccc(/C=N/N2C(=O)C(CC(=O)Nc3ccc(F)cc3F)SC2=NC)cc1 (stereo unspecified)	none
Cc1cccc(-n2nc(C)c3c(C(=O)O)cc(-c4cccs4)nc32)c1	RGS4 block 9.5 | RGS4 block valid 19% | M3R Ca ctr 30% | M3R basal Ca ctr inactive
C=CCN1C(=O)c2cccc3c(N4CCCCC4)ccc(c23)C1=O	none
Cc1ccc(SC(CC(=O)c2ccc(C)cc2)C(=O)O)cc1 (stereo unspecified)	RGS4 block 4.7 | RGS4 block valid 8.0% | M3R Ca ctr inactive | M3R basal Ca ctr inactive
COc1ccccc1NC(=O)Nc1nc(CC(=O)NCc2c(F)cccc2F)cs1	none
CCCCC1=CC2=C(c3ccco3)C(=O)C(C)(OC(=O)c3ccc(OC)cc3)C(=O)C2=CN1CCCN(CC)CC (stereo unspecified)	none | RGS4 block valid inactive | M3R Ca ctr inactive | M3R basal Ca ctr inactive
CC1CCN(c2nc(N3CCCCC3)nc(N3CCCCC3)n2)CC1	RGS4 block 8.69 | RGS4 block valid 43.5% | M3R Ca ctr 55.0% | M3R basal Ca ctr inactive
NNC(=O)c1nc[nH]c1C(=O)Nc1ccccn1	RGS4 block 15 | RGS4 block valid 5.0% | M3R Ca ctr inactive | M3R basal Ca ctr inactive
Cn1ccnc1Sc1cc(NCCCO)c([N+](=O)[O-])c2nonc12	RGS4 block 17 | RGS4 block valid 50% | M3R Ca ctr inactive | M3R basal Ca ctr inactive
CCOc1ccc(Br)cc1C1=NN(C(C)=O)C(c2ccc([N+](=O)[O-])s2)O1 (stereo unspecified)	none (no result: MrgX1 antagonist, MrgX1 PAM, MrgX1 agonist)
Cc1ccc(C2CC(c3cccs3)=NN2S(=O)(=O)c2ccc(C)cc2)cc1 (stereo unspecified)	none | M3R Ca ctr inactive | M3R basal Ca ctr 31.5%
